Laboratory results taken from ChEMBL document CHEMBL1136991, “Novel potent BRAF inhibitors: toward 1 nM compounds through optimization of the central phenyl ring” (J Med Chem, 2009).

Key:
[1] = Inhibition of PKA at 1 uM relative to control
[2] = biological target: MAP kinase-interacting serine/threonine-protein kinase 1 (Homo sapiens) (UniProt Q9BUB5); assay: Inhibition of MNK1 at 1 uM relative to control
[3] = biological target: T1, Dual specificity tyrosine-phosphorylation-regulated kinase 3 (Homo sapiens) (UniProt O43781); assay: Inhibition of DYRK3 at 1 uM relative to control
T1 sequence (whole entry): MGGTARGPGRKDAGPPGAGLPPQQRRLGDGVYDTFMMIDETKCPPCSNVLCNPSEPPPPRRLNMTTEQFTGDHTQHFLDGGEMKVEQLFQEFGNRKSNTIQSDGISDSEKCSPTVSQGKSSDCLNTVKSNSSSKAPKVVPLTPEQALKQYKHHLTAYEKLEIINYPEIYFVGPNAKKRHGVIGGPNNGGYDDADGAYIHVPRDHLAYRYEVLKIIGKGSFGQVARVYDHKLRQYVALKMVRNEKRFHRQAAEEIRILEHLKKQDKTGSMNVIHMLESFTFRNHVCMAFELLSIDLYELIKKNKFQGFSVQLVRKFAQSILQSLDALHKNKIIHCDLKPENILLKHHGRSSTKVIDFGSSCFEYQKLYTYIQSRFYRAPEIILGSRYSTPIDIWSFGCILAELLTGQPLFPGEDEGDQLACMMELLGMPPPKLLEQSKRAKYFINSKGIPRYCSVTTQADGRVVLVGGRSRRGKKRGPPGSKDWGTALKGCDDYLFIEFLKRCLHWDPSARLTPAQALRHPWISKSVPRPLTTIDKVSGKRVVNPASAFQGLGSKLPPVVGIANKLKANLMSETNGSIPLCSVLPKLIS

[4] = biological target: [Pyruvate dehydrogenase (acetyl-transferring)] kinase isozyme 1, mitochondrial (Homo sapiens) (UniProt Q15118); assay: Inhibition of PDK1 at 1 uM relative to control
[5] = biological target: MAP kinase-activated protein kinase 2 (Homo sapiens) (UniProt P49137); assay: Inhibition of MAPKAP-K2 at 1 uM relative to control
[6] = biological target: T2, Serine/threonine-protein kinase 3 (Homo sapiens) (UniProt Q13188); assay: Inhibition of MST2 at 1 uM relative to control
T2 sequence (whole entry): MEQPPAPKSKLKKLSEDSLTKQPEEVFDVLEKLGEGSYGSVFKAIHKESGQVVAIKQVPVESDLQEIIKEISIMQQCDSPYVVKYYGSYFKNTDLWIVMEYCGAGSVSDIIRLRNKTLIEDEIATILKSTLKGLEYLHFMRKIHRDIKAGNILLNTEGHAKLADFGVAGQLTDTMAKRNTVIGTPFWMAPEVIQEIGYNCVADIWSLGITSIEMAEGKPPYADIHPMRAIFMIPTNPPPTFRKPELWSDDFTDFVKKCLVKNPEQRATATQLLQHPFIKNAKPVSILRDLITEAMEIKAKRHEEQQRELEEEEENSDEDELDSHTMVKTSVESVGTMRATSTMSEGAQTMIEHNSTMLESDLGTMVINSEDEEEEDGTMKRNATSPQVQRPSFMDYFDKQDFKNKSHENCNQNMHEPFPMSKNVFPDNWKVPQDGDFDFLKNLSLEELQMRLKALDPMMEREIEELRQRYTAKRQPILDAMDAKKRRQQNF

[7] = biological target: T3, Serine/threonine-protein kinase Chk1 (Homo sapiens) (UniProt O14757); assay: Inhibition of CHK1 at 1 uM relative to control
T3 sequence (whole entry): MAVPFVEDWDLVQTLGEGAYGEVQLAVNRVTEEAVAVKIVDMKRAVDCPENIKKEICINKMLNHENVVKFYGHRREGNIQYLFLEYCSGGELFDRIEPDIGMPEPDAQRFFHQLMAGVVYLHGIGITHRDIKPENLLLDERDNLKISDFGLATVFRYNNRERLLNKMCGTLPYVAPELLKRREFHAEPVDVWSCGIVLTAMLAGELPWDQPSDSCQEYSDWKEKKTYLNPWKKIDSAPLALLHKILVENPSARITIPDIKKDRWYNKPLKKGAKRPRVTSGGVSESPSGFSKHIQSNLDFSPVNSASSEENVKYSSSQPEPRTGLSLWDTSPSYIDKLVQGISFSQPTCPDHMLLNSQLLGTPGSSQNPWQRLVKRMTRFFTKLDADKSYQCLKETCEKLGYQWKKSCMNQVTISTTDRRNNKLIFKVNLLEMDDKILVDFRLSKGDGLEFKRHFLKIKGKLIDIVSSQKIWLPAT

[8] = biological target: T4, Mitogen-activated protein kinase 12 (Homo sapiens) (UniProt P53778); assay: Inhibition of p38-gamma at 1 uM relative to control
T4 sequence (whole entry): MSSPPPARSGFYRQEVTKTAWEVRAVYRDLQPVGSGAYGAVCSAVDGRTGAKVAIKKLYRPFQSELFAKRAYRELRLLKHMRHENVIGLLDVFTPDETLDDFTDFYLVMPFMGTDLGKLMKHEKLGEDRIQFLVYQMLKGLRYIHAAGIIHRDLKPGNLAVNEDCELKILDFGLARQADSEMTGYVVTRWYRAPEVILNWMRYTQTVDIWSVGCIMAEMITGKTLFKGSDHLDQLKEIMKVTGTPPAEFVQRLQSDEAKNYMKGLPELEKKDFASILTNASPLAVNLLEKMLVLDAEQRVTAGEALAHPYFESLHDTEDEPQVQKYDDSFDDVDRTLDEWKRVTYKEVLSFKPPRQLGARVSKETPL

[9] = biological target: Dual specificity mitogen-activated protein kinase kinase 1 (Homo sapiens) (UniProt Q02750); assay: Inhibition of MKK1 at 1 uM relative to control
[10] = biological target: Ribosomal protein S6 kinase alpha-1 (Homo sapiens) (UniProt Q15418); assay: Inhibition of RSK1 at 1 uM relative to control
[11] = biological target: Homeodomain-interacting protein kinase 2 (Homo sapiens) (UniProt Q9H2X6); assay: Inhibition of HIPK2 at 1 uM relative to control
[12] = biological target: Serine/threonine-protein kinase B-raf (Homo sapiens, UniProt P15056, V600E); assay: Inhibition of BRAF V600E mutant-mediated ERK phosphorylation in human WM266.4 cells; type: cell-based
Method in brief: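 Cellular pathway read-out: ERK phosphorylation (pERK) was measured in WM266.4 melanoma cells and reported as an IC50.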

[13] = biological target: Mitogen-activated protein kinase 9 (Homo sapiens) (UniProt P45984); assay: Inhibition of JNK2 at 1 uM relative to control
[14] = biological target: Mitogen-activated protein kinase 8 (Homo sapiens) (UniProt P45983); assay: Inhibition of JNK1 at 1 uM relative to control
[15] = biological target: MAP kinase-activated protein kinase 3 (Homo sapiens) (UniProt Q16644); assay: Inhibition of MAPKAP-K3 at 1 uM relative to control
MAP kinase-activated protein kinase 3 (Homo sapiens), sequence (Q16644 whole entry, looked up): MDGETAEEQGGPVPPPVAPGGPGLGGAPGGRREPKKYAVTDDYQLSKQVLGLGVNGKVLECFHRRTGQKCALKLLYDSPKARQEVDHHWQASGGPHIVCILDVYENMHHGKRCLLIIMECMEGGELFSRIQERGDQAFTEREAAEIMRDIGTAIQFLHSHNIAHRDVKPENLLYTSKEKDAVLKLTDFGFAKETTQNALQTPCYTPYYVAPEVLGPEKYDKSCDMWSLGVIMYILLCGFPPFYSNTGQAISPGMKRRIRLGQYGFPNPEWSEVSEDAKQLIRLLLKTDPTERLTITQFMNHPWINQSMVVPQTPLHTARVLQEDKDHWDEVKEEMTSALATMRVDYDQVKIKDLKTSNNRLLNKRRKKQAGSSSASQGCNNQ

Ribosomal protein S6 kinase alpha-1 (Homo sapiens), sequence (Q15418 whole entry): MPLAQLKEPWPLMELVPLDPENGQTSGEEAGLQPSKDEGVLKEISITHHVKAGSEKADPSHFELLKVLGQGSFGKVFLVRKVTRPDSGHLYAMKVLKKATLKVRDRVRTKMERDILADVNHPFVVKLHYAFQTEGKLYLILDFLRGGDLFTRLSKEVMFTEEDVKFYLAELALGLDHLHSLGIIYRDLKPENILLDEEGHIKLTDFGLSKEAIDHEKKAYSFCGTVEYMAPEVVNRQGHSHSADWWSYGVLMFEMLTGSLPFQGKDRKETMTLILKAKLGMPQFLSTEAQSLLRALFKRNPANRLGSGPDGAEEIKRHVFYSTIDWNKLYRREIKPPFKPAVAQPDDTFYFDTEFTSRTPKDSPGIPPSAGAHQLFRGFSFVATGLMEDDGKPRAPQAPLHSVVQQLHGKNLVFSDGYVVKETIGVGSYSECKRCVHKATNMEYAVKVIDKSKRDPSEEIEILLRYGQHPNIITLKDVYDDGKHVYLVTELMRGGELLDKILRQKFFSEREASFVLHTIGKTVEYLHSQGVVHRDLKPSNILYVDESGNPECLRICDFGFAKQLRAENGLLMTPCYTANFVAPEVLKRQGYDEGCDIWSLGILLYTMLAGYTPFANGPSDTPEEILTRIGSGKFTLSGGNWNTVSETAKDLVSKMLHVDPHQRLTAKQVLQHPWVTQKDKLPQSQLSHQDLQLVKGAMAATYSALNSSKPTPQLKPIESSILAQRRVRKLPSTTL
Mitogen-activated protein kinase 8 (Homo sapiens), sequence (P45983 whole entry): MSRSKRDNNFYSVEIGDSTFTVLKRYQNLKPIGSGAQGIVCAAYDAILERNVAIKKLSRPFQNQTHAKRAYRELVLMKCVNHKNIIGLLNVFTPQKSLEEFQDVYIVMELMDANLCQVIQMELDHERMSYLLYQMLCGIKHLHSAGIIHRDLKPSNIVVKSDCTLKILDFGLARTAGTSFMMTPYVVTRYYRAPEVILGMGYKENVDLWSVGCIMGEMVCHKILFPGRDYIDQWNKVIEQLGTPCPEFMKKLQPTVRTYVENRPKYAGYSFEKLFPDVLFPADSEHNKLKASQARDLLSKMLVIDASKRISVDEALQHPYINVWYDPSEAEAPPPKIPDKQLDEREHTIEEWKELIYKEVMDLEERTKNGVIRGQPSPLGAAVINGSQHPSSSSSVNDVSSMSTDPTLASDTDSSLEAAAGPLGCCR
Serine/threonine-protein kinase B-raf, sequence (P15056 2-766 V600E limits assumed): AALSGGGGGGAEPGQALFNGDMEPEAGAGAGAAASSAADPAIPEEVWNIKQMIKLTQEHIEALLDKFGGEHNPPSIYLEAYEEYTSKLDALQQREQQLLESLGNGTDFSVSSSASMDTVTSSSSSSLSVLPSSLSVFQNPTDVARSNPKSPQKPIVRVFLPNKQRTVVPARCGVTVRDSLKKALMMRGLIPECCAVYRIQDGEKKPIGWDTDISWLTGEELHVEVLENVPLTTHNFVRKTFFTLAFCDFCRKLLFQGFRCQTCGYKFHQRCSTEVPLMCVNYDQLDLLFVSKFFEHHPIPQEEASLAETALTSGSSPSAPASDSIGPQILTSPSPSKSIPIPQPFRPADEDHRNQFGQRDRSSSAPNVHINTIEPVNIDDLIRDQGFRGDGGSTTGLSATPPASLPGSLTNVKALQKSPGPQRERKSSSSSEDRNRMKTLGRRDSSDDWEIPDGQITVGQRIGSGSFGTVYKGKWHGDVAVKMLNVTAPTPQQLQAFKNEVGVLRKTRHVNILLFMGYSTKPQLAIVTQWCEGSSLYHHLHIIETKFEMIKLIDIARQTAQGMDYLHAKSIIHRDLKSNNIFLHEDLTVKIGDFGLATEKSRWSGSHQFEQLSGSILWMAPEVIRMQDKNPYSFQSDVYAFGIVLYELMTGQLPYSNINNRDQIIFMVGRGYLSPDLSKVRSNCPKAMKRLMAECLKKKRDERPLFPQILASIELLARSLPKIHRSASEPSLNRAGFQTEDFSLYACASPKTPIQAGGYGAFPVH
Dual specificity mitogen-activated protein kinase kinase 1 (Homo sapiens), sequence (Q02750 whole entry): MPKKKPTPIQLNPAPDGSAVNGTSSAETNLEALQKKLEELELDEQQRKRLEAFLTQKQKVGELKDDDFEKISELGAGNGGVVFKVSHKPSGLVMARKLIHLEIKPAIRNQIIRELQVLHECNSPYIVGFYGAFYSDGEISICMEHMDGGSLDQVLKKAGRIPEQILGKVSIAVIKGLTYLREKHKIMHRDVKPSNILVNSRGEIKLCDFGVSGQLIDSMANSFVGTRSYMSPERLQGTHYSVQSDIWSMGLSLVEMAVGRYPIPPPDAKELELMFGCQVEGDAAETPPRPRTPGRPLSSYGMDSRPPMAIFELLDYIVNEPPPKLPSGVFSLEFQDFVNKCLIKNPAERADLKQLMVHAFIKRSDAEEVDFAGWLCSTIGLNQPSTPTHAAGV
Homeodomain-interacting protein kinase 2 (Homo sapiens), sequence (Q9H2X6 whole entry, looked up): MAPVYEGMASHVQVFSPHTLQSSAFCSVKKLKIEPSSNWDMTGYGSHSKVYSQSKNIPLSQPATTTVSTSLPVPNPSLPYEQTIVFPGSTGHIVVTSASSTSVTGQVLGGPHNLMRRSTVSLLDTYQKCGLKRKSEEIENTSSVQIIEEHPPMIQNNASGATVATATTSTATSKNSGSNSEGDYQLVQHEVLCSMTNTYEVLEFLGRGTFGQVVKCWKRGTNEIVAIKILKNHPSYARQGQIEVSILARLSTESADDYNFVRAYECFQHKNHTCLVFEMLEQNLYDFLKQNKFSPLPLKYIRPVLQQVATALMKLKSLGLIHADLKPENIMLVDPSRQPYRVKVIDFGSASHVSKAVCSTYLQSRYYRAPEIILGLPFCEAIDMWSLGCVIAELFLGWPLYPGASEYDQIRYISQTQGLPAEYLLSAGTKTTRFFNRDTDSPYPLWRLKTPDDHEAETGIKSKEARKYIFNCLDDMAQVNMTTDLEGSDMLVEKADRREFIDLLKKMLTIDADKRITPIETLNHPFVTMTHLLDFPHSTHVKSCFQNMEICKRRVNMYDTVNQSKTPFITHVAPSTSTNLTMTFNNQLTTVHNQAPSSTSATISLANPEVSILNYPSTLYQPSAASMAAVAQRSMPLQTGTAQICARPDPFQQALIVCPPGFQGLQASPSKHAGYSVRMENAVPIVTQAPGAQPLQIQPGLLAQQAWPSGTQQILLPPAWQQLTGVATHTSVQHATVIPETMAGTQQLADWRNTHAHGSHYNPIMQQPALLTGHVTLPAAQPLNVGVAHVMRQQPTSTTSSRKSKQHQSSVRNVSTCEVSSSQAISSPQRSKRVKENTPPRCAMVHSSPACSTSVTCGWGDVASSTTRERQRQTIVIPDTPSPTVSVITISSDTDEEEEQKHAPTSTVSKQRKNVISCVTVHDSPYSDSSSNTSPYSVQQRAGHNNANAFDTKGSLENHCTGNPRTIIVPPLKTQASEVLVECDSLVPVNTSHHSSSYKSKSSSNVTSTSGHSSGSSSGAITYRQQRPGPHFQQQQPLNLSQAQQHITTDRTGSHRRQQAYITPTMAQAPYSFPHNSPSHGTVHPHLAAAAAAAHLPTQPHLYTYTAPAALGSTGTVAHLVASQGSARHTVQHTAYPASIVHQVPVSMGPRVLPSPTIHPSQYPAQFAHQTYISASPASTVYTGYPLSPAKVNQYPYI
MAP kinase-activated protein kinase 2 (Homo sapiens), sequence (P49137 whole entry, looked up): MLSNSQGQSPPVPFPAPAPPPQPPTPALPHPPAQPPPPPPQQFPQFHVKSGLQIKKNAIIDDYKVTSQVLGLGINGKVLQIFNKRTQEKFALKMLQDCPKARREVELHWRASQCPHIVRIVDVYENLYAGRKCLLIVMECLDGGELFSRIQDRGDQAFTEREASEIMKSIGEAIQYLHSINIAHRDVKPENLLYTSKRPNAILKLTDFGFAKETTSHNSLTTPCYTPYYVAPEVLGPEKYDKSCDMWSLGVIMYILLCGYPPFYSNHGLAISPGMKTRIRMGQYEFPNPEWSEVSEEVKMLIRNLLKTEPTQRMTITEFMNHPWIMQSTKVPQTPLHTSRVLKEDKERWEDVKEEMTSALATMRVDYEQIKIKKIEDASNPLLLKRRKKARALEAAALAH
MAP kinase-interacting serine/threonine-protein kinase 1 (Homo sapiens), sequence (Q9BUB5 whole entry, looked up): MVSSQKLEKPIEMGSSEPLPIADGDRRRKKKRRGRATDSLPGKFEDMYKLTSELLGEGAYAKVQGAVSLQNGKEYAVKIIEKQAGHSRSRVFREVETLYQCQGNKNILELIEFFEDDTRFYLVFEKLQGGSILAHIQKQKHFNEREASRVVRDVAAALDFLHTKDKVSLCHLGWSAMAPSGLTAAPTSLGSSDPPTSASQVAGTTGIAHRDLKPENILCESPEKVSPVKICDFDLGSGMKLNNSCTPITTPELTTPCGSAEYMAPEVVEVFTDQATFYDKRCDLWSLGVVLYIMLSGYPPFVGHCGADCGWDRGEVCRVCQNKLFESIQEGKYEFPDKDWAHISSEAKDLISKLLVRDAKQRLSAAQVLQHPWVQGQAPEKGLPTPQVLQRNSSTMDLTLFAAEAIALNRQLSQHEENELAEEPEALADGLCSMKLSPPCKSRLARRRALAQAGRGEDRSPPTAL

| residual activity [1] [%] | residual activity [2] [%] | residual activity [3] [%] | residual activity [4] [%] | residual activity [5] [%] | residual activity [6] [%] | residual activity [7] [%] | residual activity [8] [%] | residual activity [9] [%] | residual activity [10] [%] | residual activity [11] [%] | IC50 [12] [nM] | residual activity [13] [%] | residual activity [14] [%] | residual activity [15] [%] | SMILES |
| --- | --- | --- | --- | --- | --- | --- | --- | --- | --- | --- | --- | --- | --- | --- | --- |
| 75 | 75 | 75 | 100 | 75 | 75 | 75 | < 25 | 75 | 75 | 75 | 19300 | < 25 | 75 | 100 | CC(C)(C)c1cccc(NC(=O)Nc2ccc(Oc3ccnc4[nH]c(=O)[nH]c34)c3ccccc23)c1 |
| 75 | 100 | 100 | 100 | 100 | 100 | 100 | 50 | 100 | 75 | 100 | 214 | 50 | 75 | 100 | O=C(Nc1cc(C(F)(F)F)ccc1F)Nc1ccc(Oc2ccnc3[nH]c(=O)[nH]c23)c2ccccc12 |
| 100 | 100 | 75 | 100 | 100 | 75 | 100 | 50 | 100 | 100 | 75 | 1300 | 100 | 100 | 100 | CSc1cc(Oc2ccnc3[nH]c(=O)[nH]c23)ccc1NC(=O)Nc1cccc(C(F)(F)F)c1 |
